# Results from ChEMBL document CHEMBL4261538, “Synthesis and molecular docking studies of xanthone attached amino acids as potential antimicrobial and anti-inflammatory agents” (Medchemcomm, 2017).
# The source made the active and inactive calls. The calls are words filed in the database; no cut-off is given here.
# How the values were obtained:
# Staphylococcus aureus [1] = assay: Antibacterial activity against Staphylococcus aureus at 25 ug/ml incubated for 24 hrs by agar well diffusion method; assay type: functional; conditions: read-out: DIZ
# Summary of the method: (§1)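 Bacteria grown in nutrient broth at 37 °C for 24 h, then subcultured at room temperature. Compounds dissolved in DMSO at 5 mg mL⁻¹ and 5–20 µL added to 6 mm wells, giving 25, 50, 75, 100 µg per well. Gentamicin was the positive control and DMSO the negative control. Plates held at 37 °C for 24 h, then inhibition zone diameter (mm) measured. Values are means of three determinations.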
# Staphylococcus aureus [2] = assay: Antibacterial activity against Staphylococcus aureus at 50 ug/ml incubated for 24 hrs by agar well diffusion method; assay type: functional; conditions: read-out: DIZ; summary of the method: as §1
# Staphylococcus aureus [3] = assay: Antibacterial activity against Staphylococcus aureus at 75 ug/ml incubated for 24 hrs by agar well diffusion method; assay type: functional; conditions: read-out: DIZ; summary of the method: as §1
# Staphylococcus aureus [4] = assay: Antibacterial activity against Staphylococcus aureus at 100 ug/ml incubated for 24 hrs by agar well diffusion method; assay type: functional; conditions: read-out: DIZ; summary of the method: as §1
# Bacillus subtilis [5] = assay: Antibacterial activity against Bacillus subtilis at 25 ug/ml incubated for 24 hrs by agar well diffusion method; assay type: functional; conditions: read-out: DIZ; summary of the method: as §1
# Bacillus subtilis [6] = assay: Antibacterial activity against Bacillus subtilis at 50 ug/ml incubated for 24 hrs by agar well diffusion method; assay type: functional; conditions: read-out: DIZ; summary of the method: as §1
# Bacillus subtilis [7] = assay: Antibacterial activity against Bacillus subtilis at 75 ug/ml incubated for 24 hrs by agar well diffusion method; assay type: functional; conditions: read-out: DIZ; summary of the method: as §1
# Bacillus subtilis [8] = assay: Antibacterial activity against Bacillus subtilis at 100 ug/ml incubated for 24 hrs by agar well diffusion method; assay type: functional; conditions: read-out: DIZ; summary of the method: as §1
# Escherichia coli [9] = assay: Antibacterial activity against Escherichia coli at 25 ug/ml incubated for 24 hrs by agar well diffusion method; assay type: functional; conditions: read-out: DIZ; summary of the method: as §1
# Escherichia coli [10] = assay: Antibacterial activity against Escherichia coli at 50 ug/ml incubated for 24 hrs by agar well diffusion method; assay type: functional; conditions: read-out: DIZ; summary of the method: as §1
# Escherichia coli [11] = assay: Antibacterial activity against Escherichia coli at 75 ug/ml incubated for 24 hrs by agar well diffusion method; assay type: functional; conditions: read-out: DIZ; summary of the method: as §1
# Escherichia coli [12] = assay: Antibacterial activity against Escherichia coli at 100 ug/ml incubated for 24 hrs by agar well diffusion method; assay type: functional; conditions: read-out: DIZ; summary of the method: as §1
# Klebsiella pneumoniae [13] = assay: Antibacterial activity against Klebsiella pneumoniae at 25 ug/ml incubated for 24 hrs by agar well diffusion method; assay type: functional; conditions: read-out: DIZ; summary of the method: as §1
# Klebsiella pneumoniae [14] = assay: Antibacterial activity against Klebsiella pneumoniae at 50 ug/ml incubated for 24 hrs by agar well diffusion method; assay type: functional; conditions: read-out: DIZ; summary of the method: as §1
# Klebsiella pneumoniae [15] = assay: Antibacterial activity against Klebsiella pneumoniae at 75 ug/ml incubated for 24 hrs by agar well diffusion method; assay type: functional; conditions: read-out: DIZ; summary of the method: as §1
# Klebsiella pneumoniae [16] = assay: Antibacterial activity against Klebsiella pneumoniae at 100 ug/ml incubated for 24 hrs by agar well diffusion method; assay type: functional; conditions: read-out: DIZ; summary of the method: as §1
# Aspergillus niger [17] = assay: Antifungal activity against Aspergillus niger at 25 ug/ml incubated for 48 hrs by agar well diffusion method; assay type: functional; conditions: read-out: DIZ
# Summary of the method: (§2)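 Compounds dissolved in DMSO at 5 mg mL⁻¹ and 5–20 µL added to 6 mm wells, giving 25, 50, 75, 100 µg per well. Bavistin was the positive control and DMSO the negative control. Plates incubated at 28 °C for 48 h, then inhibition zone diameter (mm) measured. Values are means of three determinations.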
# Aspergillus niger [18] = assay: Antifungal activity against Aspergillus niger at 50 ug/ml incubated for 48 hrs by agar well diffusion method; assay type: functional; conditions: read-out: DIZ; summary of the method: as §2
# Aspergillus niger [19] = assay: Antifungal activity against Aspergillus niger at 75 ug/ml incubated for 48 hrs by agar well diffusion method; assay type: functional; conditions: read-out: DIZ; summary of the method: as §2
# Aspergillus niger [20] = assay: Antifungal activity against Aspergillus niger at 100 ug/ml incubated for 48 hrs by agar well diffusion method; assay type: functional; conditions: read-out: DIZ; summary of the method: as §2
# Candida albicans [21] = assay: Antifungal activity against Candida albicans at 25 ug/ml incubated for 48 hrs by agar well diffusion method; assay type: functional; conditions: read-out: DIZ; summary of the method: as §2
# Candida albicans [22] = assay: Antifungal activity against Candida albicans at 50 ug/ml incubated for 48 hrs by agar well diffusion method; assay type: functional; conditions: read-out: DIZ; summary of the method: as §2
# Candida albicans [23] = assay: Antifungal activity against Candida albicans at 75 ug/ml incubated for 48 hrs by agar well diffusion method; assay type: functional; conditions: read-out: DIZ; summary of the method: as §2
# Candida albicans [24] = assay: Antifungal activity against Candida albicans at 100 ug/ml incubated for 48 hrs by agar well diffusion method; assay type: functional; conditions: read-out: DIZ; summary of the method: as §2
# Fusarium oxysporum [25] = assay: Antifungal activity against Fusarium oxysporum at 25 ug/ml incubated for 48 hrs by agar well diffusion method; assay type: functional; conditions: read-out: DIZ; summary of the method: as §2
# Fusarium oxysporum [26] = assay: Antifungal activity against Fusarium oxysporum at 50 ug/ml incubated for 48 hrs by agar well diffusion method; assay type: functional; conditions: read-out: DIZ; summary of the method: as §2
# Fusarium oxysporum [27] = assay: Antifungal activity against Fusarium oxysporum at 75 ug/ml incubated for 48 hrs by agar well diffusion method; assay type: functional; conditions: read-out: DIZ; summary of the method: as §2
# Fusarium oxysporum [28] = assay: Antifungal activity against Fusarium oxysporum at 100 ug/ml incubated for 48 hrs by agar well diffusion method; assay type: functional; conditions: read-out: DIZ; summary of the method: as §2
# Staphylococcus aureus [29] = assay: Antibacterial activity against Staphylococcus aureus incubated for 24 hrs by microdilution method; assay type: functional
# Bacillus subtilis [30] = assay: Antibacterial activity against Bacillus subtilis incubated for 24 hrs by microdilution method; assay type: functional
# Escherichia coli [31] = assay: Antibacterial activity against Escherichia coli incubated for 24 hrs by microdilution method; assay type: functional
# Klebsiella pneumoniae [32] = assay: Antibacterial activity against Klebsiella pneumoniae incubated for 24 hrs by microdilution method; assay type: functional
# Aspergillus niger [33] = assay: Antifungal activity against Aspergillus niger incubated for 48 to 72 hrs by microdilution method; assay type: functional
# Summary of the method: (§3)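 Sabouraud agar plates inoculated with fungal suspension at 10⁵ CFU mL⁻¹ plus serially diluted compounds and bavistin reference, both in DMSO. Incubated at 25 °C for 48–72 h. MIC is the lowest concentration completely inhibiting growth. Values are means of three determinations.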
# Candida albicans [34] = assay: Antifungal activity against Candida albicans incubated for 48 to 72 hrs by microdilution method; assay type: functional; summary of the method: as §3
# Fusarium oxysporum [35] = assay: Antifungal activity against Fusarium oxysporum incubated for 48 to 72 hrs by microdilution method; assay type: functional; summary of the method: as §3
# Staphylococcus aureus [36] = assay: Induction of cell membrane damage in Staphylococcus aureus assessed as cell content leakage at MIC after 2 hrs by SEM analysis; assay type: functional, organism-based
# Erythrocyte = assay: Anti-inflammatory activity in human RBC assessed as inhibition of hypotonic solution-induced hemolysis after 10 mins by spectrophotometric method; assay type: functional, cell-based
# Summary of the method: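 Human blood (heparinized) washed with 0.9% saline, packed cells made into a 40% v/v stock in isotonic phosphate buffer (154 mM NaCl, 10 mM sodium phosphate, pH 7.4). Stock RBC mixed with hypotonic buffer (50 mM NaCl, 10 mM phosphate, pH 7.4) plus sample at 20–100 µg mL⁻¹.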
# Staphylococcus aureus [37] = assay: Induction of cell membrane damage in Staphylococcus aureus assessed as cell content leakage at MIC by spectrophotometric method; assay type: functional, organism-based; conditions: TDE = time-dependent effect
# Summary of the method: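 Log-phase S. aureus inoculated into 0.1% sterile peptone water, with an untreated control, and held at 37 °C for 0, 30, 60 and 120 min. 1 mL of broth centrifuged and supernatant OD read at 260 nm to measure released DNA. Run in triplicate, repeated three times.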
SMILES,zone of inhibition at 25 µg/mL (Staphylococcus aureus [1]),zone of inhibition at 50 µg/mL (Staphylococcus aureus [2]),zone of inhibition at 75 µg/mL (Staphylococcus aureus [3]),zone of inhibition at 100 µg/mL (Staphylococcus aureus [4]),zone of inhibition at 25 µg/mL (Bacillus subtilis [5]),zone of inhibition at 50 µg/mL (Bacillus subtilis [6]),zone of inhibition at 75 µg/mL (Bacillus subtilis [7]),zone of inhibition at 100 µg/mL (Bacillus subtilis [8]),zone of inhibition at 25 µg/mL (Escherichia coli [9]),zone of inhibition at 50 µg/mL (Escherichia coli [10]),zone of inhibition at 75 µg/mL (Escherichia coli [11]),zone of inhibition at 100 µg/mL (Escherichia coli [12]),zone of inhibition at 25 µg/mL (Klebsiella pneumoniae [13]),zone of inhibition at 50 µg/mL (Klebsiella pneumoniae [14]),zone of inhibition at 75 µg/mL (Klebsiella pneumoniae [15]),zone of inhibition at 100 µg/mL (Klebsiella pneumoniae [16]),zone of inhibition at 25 µg/mL (Aspergillus niger [17]),zone of inhibition at 50 µg/mL (Aspergillus niger [18]),zone of inhibition at 75 µg/mL (Aspergillus niger [19]),zone of inhibition at 100 µg/mL (Aspergillus niger [20]),further results
Cl.N[C@@H](Cc1ccc(O)cc1)C(=O)Oc1ccc2c(=O)c3ccccc3oc2c1,23 mm,27 mm,35 mm,39 mm,23 mm,26 mm,38 mm,40 mm,21 mm,26 mm,34 mm,39 mm,21 mm,26 mm,31 mm,37 mm,24 mm,31 mm,38 mm,40 mm,zone of inhibition at 25 µg/mL (Candida albicans [21]): 23 mm; zone of inhibition at 50 µg/mL (Candida albicans [22]): 30 mm; zone of inhibition at 75 µg/mL (Candida albicans [23]): 36 mm; zone of inhibition at 100 µg/mL (Candida albicans [24]): 39 mm; zone of inhibition at 25 µg/mL (Fusarium oxysporum [25]): 21 mm; zone of inhibition at 50 µg/mL (Fusarium oxysporum [26]): 28 mm; zone of inhibition at 75 µg/mL (Fusarium oxysporum [27]): 35 mm; zone of inhibition at 100 µg/mL (Fusarium oxysporum [28]): 41 mm; MIC (Staphylococcus aureus [29]): 18 µg/mL; MIC (Bacillus subtilis [30]): 19 µg/mL; MIC (Escherichia coli [31]): 20 µg/mL; MIC (Klebsiella pneumoniae [32]): 17 µg/mL; MIC (Aspergillus niger [33]): 21 µg/mL; MIC (Candida albicans [34]): 23 µg/mL; MIC (Fusarium oxysporum [35]): 23 µg/mL; Activity (Staphylococcus aureus [36]): Active; IC50 (Erythrocyte): 32 µg/mL
CC(C)(C)OC(=O)N[C@@H](Cc1c[nH]c2ccccc12)C(=O)Oc1ccc2c(=O)c3ccccc3oc2c1,22 mm,29 mm,35 mm,40 mm,23 mm,29 mm,33 mm,39 mm,24 mm,30 mm,37 mm,41 mm,22 mm,29 mm,36 mm,41 mm,24 mm,31 mm,36 mm,44 mm,zone of inhibition at 25 µg/mL (Candida albicans [21]): 24 mm; zone of inhibition at 50 µg/mL (Candida albicans [22]): 31 mm; zone of inhibition at 75 µg/mL (Candida albicans [23]): 37 mm; zone of inhibition at 100 µg/mL (Candida albicans [24]): 42 mm; zone of inhibition at 25 µg/mL (Fusarium oxysporum [25]): 21 mm; zone of inhibition at 50 µg/mL (Fusarium oxysporum [26]): 30 mm; zone of inhibition at 75 µg/mL (Fusarium oxysporum [27]): 35 mm; zone of inhibition at 100 µg/mL (Fusarium oxysporum [28]): 40 mm; MIC (Staphylococcus aureus [29]): 18 µg/mL; MIC (Bacillus subtilis [30]): 17 µg/mL; MIC (Escherichia coli [31]): 16 µg/mL; MIC (Klebsiella pneumoniae [32]): 20 µg/mL; MIC (Aspergillus niger [33]): 20 µg/mL; MIC (Candida albicans [34]): 19 µg/mL; MIC (Fusarium oxysporum [35]): 21 µg/mL; Activity (Staphylococcus aureus [37]): Tde; IC50 (Erythrocyte): 24 µg/mL
CC(C)(C)OC(=O)N[C@@H](Cc1ccccc1)C(=O)Oc1ccc2c(=O)c3ccccc3oc2c1,18 mm,25 mm,31 mm,34 mm,17 mm,26 mm,33 mm,36 mm,16 mm,25 mm,32 mm,34 mm,20 mm,27 mm,33 mm,37 mm,17 mm,28 mm,35 mm,40 mm,zone of inhibition at 25 µg/mL (Candida albicans [21]): 22 mm; zone of inhibition at 50 µg/mL (Candida albicans [22]): 27 mm; zone of inhibition at 75 µg/mL (Candida albicans [23]): 32 mm; zone of inhibition at 100 µg/mL (Candida albicans [24]): 38 mm; zone of inhibition at 25 µg/mL (Fusarium oxysporum [25]): 14 mm; zone of inhibition at 50 µg/mL (Fusarium oxysporum [26]): 22 mm; zone of inhibition at 75 µg/mL (Fusarium oxysporum [27]): 27 mm; zone of inhibition at 100 µg/mL (Fusarium oxysporum [28]): 32 mm; MIC (Staphylococcus aureus [29]): 25 µg/mL; MIC (Bacillus subtilis [30]): 26 µg/mL; MIC (Escherichia coli [31]): 22 µg/mL; MIC (Klebsiella pneumoniae [32]): 26 µg/mL; MIC (Aspergillus niger [33]): 28 µg/mL; MIC (Candida albicans [34]): 30 µg/mL; MIC (Fusarium oxysporum [35]): 27 µg/mL; Activity (Staphylococcus aureus [37]): Tde; IC50 (Erythrocyte): 38 µg/mL
